Screening results (PubChem BioAssay)
Most compounds without a hit are left out; they make up all but 2.5% or so of the library.
Rin1-Abl PPI inh = blocks binding of human Rin1 to Abl; P00519+Q13671; TR-FRET Rin1/Abl binding, biochemical; inhibition, % at 7.35 µM; 0.4% of 360,000 active; AID 588664; in the data active = inhibition above about 5%, passing the limit was not always enough
B2AR ag = agonists of human beta-2 adrenergic receptor inducing internalization; P07550; Am2.2-beta2AR cells, FAP receptor internalization, flow cytometry; response, % (concentration not given with the values); 0.43% of 340,000 active; AID 504454;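 active = response above a set limit, near 3 SD of response in nonfluorescent compounds, cut at about 42% in these data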
UHRF1 MBD2 ctr = UHRF1 methyl-DNA binding inhibition; AID 687016; UHRF1 binding to methylated oligo, TR-FRET; 0.75% of 370,000 active; inhibition, % at 4.4 µM; in the data active = inhibition above about 21%;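 also: UHRF1 SRA domain binding a hemimethylated CpG hairpin DNA probe; 0% = median of test compound wells and 100% = reference inhibitor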
ABHD5 PLIN5 PPI = ABHD5-PLIN5 protein interaction inhibition. AID 602281. 0.78% of 360,000 active. inhibition, % at 4 µM. Split G. princeps luciferase complementation, luminescence, 4 h;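 active = inhibition above the mean inhibition across every tested compound plus 3 SD, cut at about 22% in these data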;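 also: 0% = DMSO only wells and the 100% control is not disclosed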
MBD2 DNA inh = MBD2-methylated oligo binding inhibition; Q9UBB5; inhibition, % at 4.4 µM; TR-FRET, MBD2 binding to methylated oligonucleotide; 0.31% of 370,000 active; in the data active = inhibition above about 13%
Target sequence (Q9UBB5 whole entry, looked up): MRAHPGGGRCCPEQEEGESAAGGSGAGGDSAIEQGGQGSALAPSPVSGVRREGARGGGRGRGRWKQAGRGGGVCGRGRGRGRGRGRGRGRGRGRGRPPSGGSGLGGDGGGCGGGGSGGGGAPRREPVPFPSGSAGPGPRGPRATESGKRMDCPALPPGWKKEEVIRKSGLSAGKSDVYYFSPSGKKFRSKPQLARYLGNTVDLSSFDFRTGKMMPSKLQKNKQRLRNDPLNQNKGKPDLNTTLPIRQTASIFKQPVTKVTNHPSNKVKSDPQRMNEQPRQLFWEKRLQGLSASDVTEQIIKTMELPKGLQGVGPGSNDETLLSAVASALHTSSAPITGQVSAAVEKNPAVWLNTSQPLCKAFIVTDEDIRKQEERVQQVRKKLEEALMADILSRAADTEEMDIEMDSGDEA
Arr AP2 block = blocks beta-arrestin peptide binding to AP2 adaptin. FITC-arrestin peptide / GST-AP2 beads, flow cytometry; AP2 beta2 appendage carries R879A mutation. AID 504490. 0.31% of 340,000 active. inhibition, % at 10 µM;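 active = inhibition above a set limit, near 3 SD of compounds lacking own fluorescence, cut at about 54% in these data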;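 also: plate controls were DMSO wells for no effect and 5 µM unlabelled arrestin peptide for full effect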
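System: GST-AP2 R879A glutathione beads; medium: PBS, Tween 20 0.05%, BSA 0.1%; reagent: fluorescein-tagged arrestin peptide at 50 nM final; schedule: pre-incubation 12 min, peptide binding 1 h, room temperature; detection: flow cytometry, FL1 (488/535 nm); read-out: inhibition as reduced fluorescein signal on beads, percent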
ABHD5-PLIN5 conf = confirmation of human ABHD5-PLIN5 interaction inhibitors. shares compounds with ABHD5 PLIN5 PPI. biochemical ABHD5-PLIN5 interaction, luminescence. inhibition, % at 4 µM. 67% of 2,200 active; in the data active = inhibition above about 23%;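 also: 0% = DMSO vehicle wells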
HNF4 counter = counter-screen for ABHD5-PLIN5 inhibitors: HNF4 split-luciferase; 77% of 2,200 active; inhibition, % at 4 µM; HNF4 dimerization, luminescence, biochemical; shares compounds with ABHD5 PLIN5 PPI;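 active = mean inhibition across replicate wells exceeding the computed hit threshold, cut at about 13% in these data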;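 also: light from luciferase halves that rejoin when HNF4 fusion proteins dimerize; 0% = DMSO only wells and the 100% control is not given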
* = called active by the depositor; x = no result shown.

SMILES | Rin1-Abl PPI inh | B2AR ag | UHRF1 MBD2 ctr | ABHD5 PLIN5 PPI | MBD2 DNA inh | Arr AP2 block | ABHD5-PLIN5 conf | HNF4 counter
Cc1cc(C)nc(N(C#N)Cc2ccc([N+](=O)[O-])cc2)n1 | -1 | 1 | 7 | -8 | 1 | 21 | x | x
CCOC(=O)CNC(c1ccccc1)c1cc(Br)ccc1NC(=O)CCN1CCOCC1 (stereo not drawn) | 1 | 1 | -3 | 24* | 3 | -9 | 3 | 39*
Cc1cc(C(=O)O[C@@H]2CCC[C@]3(C(=O)N(Cc4ccccc4)c4ccccc43)[C@H]2NC(=O)CCc2ccccc2)no1 | x | x | 10 | x | 5 | x | x | x
C=CCN1C(=O)[C@H](CC(=O)NCc2ccc(OC)c(OC)c2)[C@@]2(C(=O)OCC)CCCC=C12 | x | x | -2 | x | 0 | x | x | x
COc1cccc(CNC(=O)[C@H]2CCCN2C(=O)[C@H]2CCCN2C(=O)c2cccc3ccccc23)c1 | x | x | -1 | x | -5 | x | x | x
COc1ccccc1OCC(=O)N/N=C/c1cccc2cccnc12 | -5 | 3 | -3 | 0 | -1 | 41 | x | x
COc1ccc(S[C@]2(C(=O)N3CCN(C(C)=O)CC3)CC(=O)N(C(=O)Nc3ccc(C)c(Cl)c3)[C@@H]2c2ccc(OC)cc2)cc1 | x | x | 2 | x | -2 | x | x | x
Cc1ccc(-c2ccc(C3C(C#N)=C(N)Oc4n[nH]c(C)c43)o2)cc1 (stereo not drawn) | -1 | 17 | -7 | 24* | 3 | 20 | 26* | 44*
O=C1C=C(N2CCN(C3=CC(=O)CCC3)CC2)CCC1 | 2 | -4 | 0 | 48* | -2 | -3 | 10 | 20*
Cc1ccc(C(=O)/C=C/c2ccc(F)cc2)o1 | 0 | 10 | 0 | 42* | 0 | 3 | 62* | 47*
O=C1C=C(N2CCOCC2)CCC1 | 2 | -1 | 0 | 27* | 3 | -3 | 4 | 4
O=C(OCc1nnc(-c2ccccc2)o1)c1ccc(Cl)cc1 | -1 | -1 | 5 | -1 | -1 | x | x | x
Cc1ccc(NC(=S)NNC(=O)c2cnccn2)cc1 | x | x | 1 | x | 4 | x | x | x
CN(C)CCCN(C(=O)COc1ccc(Cl)cc1)c1nc2ccc(F)cc2s1 | -2 | 2 | -2 | 27* | -4 | 1 | 13 | 3
CC1=NN(c2ccccc2)C(=O)/C1=C\C=C1/N(C)c2ccccc2C1(C)C | -9 | 12 | -12 | 26* | -9 | -3 | 21 | 23*
O=C(/C=C/c1ccccc1)CC(O)(c1ccccc1)C(F)(F)C(F)F (stereo not drawn) | 2 | 33 | 2 | 82* | -1 | -1 | 98* | 77*
O=C(N/N=C/c1ccc(N2CCOCC2)o1)c1ccccc1[N+](=O)[O-] | -5 | 5 | -7 | 22 | -3 | 6 | x | x
CCNC(=S)Nc1ccc2cn[nH]c2c1 | 1 | -6 | 5 | -4 | -3 | 18 | x | x
O=C(NC1CCCCC1)C(c1ccc(C(F)(F)F)cc1)n1c(=O)c(-c2ccco2)nc2ccccc21 (stereo not drawn) | x | x | 2 | 85* | -7 | x | 90* | 13*
CCNS(=O)(=O)c1ccc(CCC(N)=O)cc1 | 6 | 10 | -1 | 12 | 1 | -7 | x | x
Cc1ccc(NC(=O)Nc2cnccn2)cc1Cl | -1 | 7 | -2 | 7 | 2 | 1 | x | x
Cn1cnc([N+](=O)[O-])c1S(=O)(=O)Oc1cccc2ccccc12 | 2 | 21 | 0 | 76* | 2 | 13 | 76* | 106*
COc1ccc(N2C(=O)CC(Sc3nnc(-c4ccccc4)o3)C2=O)cc1 (stereo not drawn) | -5 | 2 | -2 | 43* | 5 | 6 | 55* | 83*
C[C@@H]1CN([C@@H](C)CO)C(=O)c2cc(Br)cnc2O[C@H]1CN(C)C(=O)CCN1CCCCC1 | -2 | x | -2 | -1 | -1 | x | x | x
CCn1nc(C)cc1-c1nnc(Sc2ncc([N+](=O)[O-])s2)n1C | -4 | 39 | -3 | 24* | -2 | -10 | 25* | 110*
SMILES | Rin1-Abl PPI inh | B2AR ag | UHRF1 MBD2 ctr | ABHD5 PLIN5 PPI | MBD2 DNA inh | Arr AP2 block | ABHD5-PLIN5 conf | HNF4 counter
O=C(Cn1sc2ccccc2c1=O)Nc1ccc(F)cc1 | 3 | x | 0 | 58* | 2 | x | 69* | 115*
Nc1c(C(=O)NCC(O)c2ccccc2)cnn1-c1ccccc1 (stereo not drawn) | x | x | 1 | x | -3 | x | x | x
CCCCCCCCCc1conc1C(=O)/C=C/c1ccco1 | x | x | 4 | 25* | 2 | x | 26* | 21*
C#CCNC(=O)C[C@H]1C[C@@]2(C(=O)OC)C(=C[C@H](C3CCCC3)O[C@@H]2C)N(Cc2ccc(Cl)cc2Cl)C1=O | x | x | -1 | x | 4 | x | x | x
CC(=O)Oc1ccc(N2C(=O)C3C4C=CC(CO)(O4)C3C2=O)cc1 (stereo not drawn) | 4 | -4 | 6 | 26* | 2 | -15 | 14 | 67*
COC(=O)[C@H](C(C)C)N(CCCc1cn(CC2CCCCC2)nn1)S(=O)(=O)c1ccccc1Br | x | x | -1 | x | 1 | x | x | x
Nc1ccccc1SC(CC(=O)c1ccccc1)c1ccccc1 (stereo not drawn) | 0 | x | x | 68* | x | x | 0 | 79*
CCCC1=NN(C(=O)Cc2ccc(OC)cc2)C(O)(C(F)(F)F)C1 (stereo not drawn) | 2 | -2 | 4 | -6 | -2 | -5 | x | x
Cn1c(SCc2ccc(Cl)cc2)nnc1C1CC1 | 3 | -9 | 10 | -8 | 1 | 24 | x | x
O=C(/C=C\c1ccco1)c1ccc(NC(=O)c2ccco2)cc1 | 2 | -2 | 12 | 25* | 9 | 45 | 49* | 47*
N#C/C(=C\c1c(F)cccc1Cl)C(=O)NC1CC1 | 2 | 13 | 1 | 23* | -6 | 20 | 30* | 21*
CC(=O)Nc1cccc(C(=O)/C=C/c2ccc(Br)cc2)c1 | 2 | 67* | 1 | 79* | 2 | 4 | 94* | 88*
COc1ccccc1NC(=O)COC(=O)CCS(=O)(=O)c1ccc(C)cc1 | 2 | -1 | -2 | 4 | 6 | 0 | x | x
COc1ccccc1Cc1c(-c2ccco2)nc2ccc(C)cn12 | 3 | x | 20 | 56* | 4 | x | 27* | 48*
O=C(COc1ccccc1/C=C\c1[nH]c(=O)[nH]c(=O)c1[N+](=O)[O-])Nc1ccccc1 | 5 | -5 | -2 | 30* | 2 | 30 | 87* | 84*
CN(C)CCCN(C(=O)CCOc1ccccc1)c1nc2c(F)cccc2s1 | -2 | 4 | -6 | 28* | -2 | 3 | 13 | 92*
